Laboratory results reported in BindingDB's records for doi:10.1021/jm950682e (Institute De Recherches Servier, 1996).
Numbered stars: 1 amine (or outer) side, 2 acyl side, 3 side chain; on linkers, the order of the positions; unused ones are H or OH. Square brackets hold non-standard residues; d marks the D form. Peptide text beside a SMILES is read from it. * marks the point of attachment. Pentanoyl(5-guanidino) = NC(N)=NCCCCC(=O)*; NH(CH2)9CO = O=C(CCCCCCCCCN[*:1])[*:2]; Oic = O=C(O)[CH]1C[CH]2CCCC[CH]2N1; Tic = O=C(O)[CH]1Cc2ccccc2CN1; 2Thi = N[CH](Cc1cccs1)C(=O)O; X2 = N=C(N)NCCCCCC(=O)*; GABA = NCCCC(=O)O

Target: T1, B2 bradykinin receptor (Oryctolagus cuniculus, UniProt Q28642)
T1 sequence (Q28642 whole entry): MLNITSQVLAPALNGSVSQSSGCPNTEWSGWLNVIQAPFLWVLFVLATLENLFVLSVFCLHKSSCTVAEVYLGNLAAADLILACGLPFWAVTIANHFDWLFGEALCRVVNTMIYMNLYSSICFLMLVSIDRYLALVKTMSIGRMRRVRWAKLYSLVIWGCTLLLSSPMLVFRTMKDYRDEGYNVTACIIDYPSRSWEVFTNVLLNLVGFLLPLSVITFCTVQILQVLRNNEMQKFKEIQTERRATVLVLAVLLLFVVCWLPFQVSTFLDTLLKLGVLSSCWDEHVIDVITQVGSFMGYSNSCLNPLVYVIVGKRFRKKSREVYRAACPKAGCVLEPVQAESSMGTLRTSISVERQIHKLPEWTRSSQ
Experiment: In vitro antagonistic activity against kinin-induced rabbit jugular vein contraction.
How it was run: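 Rabbit jugular vein rings (B2 tissue), reference KCl 60 mM contraction then 45 min rest; antagonist, usually 10-7, 10^-6 and 10^-5 M, incubated 45 min before cumulative bradykinin; one curve per ring; pA2 by Tallarida's method with Schild slope constrained to unity, or pKB from EC50 ratio when activity appeared only at 10^-5 M.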

Structure (SMILES) | Kd [nM]
N=C(N)NCCCC(NC(=O)C1CC2CCCCC2N1C(=O)C1Cc2ccccc2CN1C(=O)C(Cc1cccs1)NC(=O)CCCCCCCCCN)C(=O)O (stereo not given) ({NH(CH2)9CO}-[2Thi][Tic][Oic]R-OH; configuration not given here) | 468
N=C(N)NCCCC(NC(=O)C1CC2CCCCC2N1C(=O)C1Cc2ccccc2CN1C(=O)C(Cc1ccccc1)NC(=O)CCCN)C(=O)O (stereo not given) (H-[GABA]F[Tic][Oic]R-OH; configuration not given here) | 363
N=C(N)NCCCCCC(=O)NC(Cc1cccs1)C(=O)N1Cc2ccccc2CC1C(=O)N1C(C(=O)NC(CCCNC(=N)N)C(=O)O)CC2CCCCC21 (stereo not given) (X2-[2Thi][Tic][Oic]R-OH; configuration not given here) | 3390

The next lines start with the values.

Kd [nM] | Structure (SMILES)
251 | N=C(N)NCCCC(NC(=O)C1CC2CCCCC2N1C(=O)C1Cc2ccccc2CN1C(=O)C(Cc1cccs1)NC(=O)CCCN)C(=O)O (stereo not given) (H-[GABA][2Thi][Tic][Oic]R-OH; configuration not given here)
3020 | N=C(N)NCCCCC(=O)NC(Cc1cccs1)C(=O)N1Cc2ccccc2CC1C(=O)N1C(C(=O)NC(CCCNC(=N)N)C(=O)O)CC2CCCCC21 (stereo not given) ({Pentanoyl(5-guanidino)}-[2Thi][Tic][Oic]R-OH; configuration not given here)
